In ChEMBL document CHEMBL3621081, “Rational Development of a Potent 15-Lipoxygenase-1 Inhibitor with in Vitro and ex Vivo Anti-inflammatory Properties” (J Med Chem, 2015):
The source made the active and inactive calls. The calls are words filed in the database; no cut-off is given here.

Assays:
[1] = target: T1, Polyunsaturated fatty acid lipoxygenase ALOX15 (Homo sapiens) (UniProt P16050); assay: Inhibition of human 15-LOX1 assessed as conversion of linoleic acid to 13(S)-HpODE at 50 uM after 10 mins by UV analysis
T1 sequence (whole entry): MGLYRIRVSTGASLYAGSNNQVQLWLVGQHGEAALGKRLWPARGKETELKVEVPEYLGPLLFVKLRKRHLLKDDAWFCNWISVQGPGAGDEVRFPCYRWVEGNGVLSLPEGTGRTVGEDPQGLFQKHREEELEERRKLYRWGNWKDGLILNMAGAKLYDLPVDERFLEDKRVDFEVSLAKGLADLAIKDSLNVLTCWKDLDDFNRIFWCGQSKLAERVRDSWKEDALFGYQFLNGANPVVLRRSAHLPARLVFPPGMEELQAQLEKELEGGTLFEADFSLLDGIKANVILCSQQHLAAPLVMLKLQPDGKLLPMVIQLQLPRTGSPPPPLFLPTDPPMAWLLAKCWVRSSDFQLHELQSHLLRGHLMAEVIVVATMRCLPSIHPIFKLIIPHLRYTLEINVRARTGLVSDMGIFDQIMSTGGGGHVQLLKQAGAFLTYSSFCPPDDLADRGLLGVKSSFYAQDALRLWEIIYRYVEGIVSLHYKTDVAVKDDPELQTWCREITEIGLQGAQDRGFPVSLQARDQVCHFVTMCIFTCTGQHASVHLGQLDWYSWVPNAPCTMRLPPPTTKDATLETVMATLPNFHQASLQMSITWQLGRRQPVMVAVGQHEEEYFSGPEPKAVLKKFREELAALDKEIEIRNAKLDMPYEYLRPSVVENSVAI
In short: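 Single-concentration screen at 50 μM: h-15-LOX-1 (1:640 final) in 25 mM HEPES pH 7.5 is preincubated with inhibitor for 10 min at rt. 25 µM linoleic acid final is added, and product formation is followed as the linear A234 increase. Activity is normalised to no-inhibitor (100%) and no-enzyme (0%) controls, in triplicate.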

Lung [2] = assay: Antiinflammatory activity in C57BL/6 mouse precision-cut lung slices assessed as reduction of LPS/INFgamma-induced IL-6 gene expression at 1 to 100 nM treated 20 hrs before LPS/INFgamma stimulation measured after 4 hrs by RT-qPCR analysis relative to control; assay type: functional, tissue-based
In short: (§1)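 Male C57bl/6 mouse lungs are agarose-filled, then cut into 250 μm slices, 3 per well, in supplemented DMEM at 37 °C and 5% CO2. Inhibitor is given at 1-500 nM final with 10 μM linoleic acid for 20 h, and LPS/IFNγ is added for the last 4 h. IL-1β, IL-6, IL-10, IL-12 and GAPDH mRNA are measured by RT-qPCR as fold change versus the LPS/IFNγ/linoleic acid control. Mean ± SEM, 4-6 independent experiments.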

Lung [3] = assay: Antiinflammatory activity in C57BL/6 mouse precision-cut lung slices assessed as reduction of LPS/INFgamma-induced IL-12 gene expression at 1 to 100 nM treated 20 hrs before LPS/INFgamma stimulation measured after 4 hrs by RT-qPCR analysis relative to control; assay type: functional, tissue-based; in short: as §1
RAW264.7 [4] = assay: Cytotoxicity against mouse RAW264.7 cells assessed as cell viability at 12.5 uM by MTS assay; assay type: cell-based; details: raw264.7, 12.5 µM
In short: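 RAW 264.7 macrophages are incubated with inhibitor at 0.05-100 μM, and viability is read by MTS assay. Treated wells are compared statistically with non-treated control cells.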

Lung [5] = assay: Cytotoxicity against C57BL/6 mouse precision-cut lung slices assessed as viability at 500 nM by LDH release assay; assay type: tissue-based; details: 0.5 µM
In short: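 Mouse lung slices are exposed to 1, 10, 100 or 500 nM inhibitor with 10 μM linoleic acid for 20 h. […] Mean ± SD of 3 independent experiments.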

RAW264.7 [6] = assay: Antiinflammatory activity in mouse RAW264.7 cells assessed as effect on LPS/INFgamma-induced IL-1beta gene expression at 1 to 100 nM treated 20 hrs before LPS/INFgamma stimulation measured after 4 hrs by RT-qPCR analysis; assay type: functional, cell-based
In short: (§2)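 RAW 264.7 cells (passage 7-16, DMEM with 10% FBS) are seeded at 20,000 cells/cm2 the day before. They receive 1-500 nM inhibitor final plus 10 μM linoleic acid for 20 h, with 10 ng/ml LPS and IFNγ for the last 4 h. Cytokine mRNA is measured by RT-qPCR on 10 ng cDNA, PCR in duplicate or triplicate, as fold change versus the LPS/IFNγ/linoleic acid control. Mean ± SEM, 4-6 experiments.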

RAW264.7 [7] = assay: Antiinflammatory activity in mouse RAW264.7 cells assessed as effect on LPS/INFgamma-induced IL-6 gene expression at 1 to 100 nM treated 20 hrs before LPS/INFgamma stimulation measured after 4 hrs by RT-qPCR analysis; assay type: functional, cell-based; in short: as §2
RAW264.7 [8] = assay: Antiinflammatory activity in mouse RAW264.7 cells assessed as effect on LPS/INFgamma-induced IL-12 gene expression at 1 to 100 nM treated 20 hrs before LPS/INFgamma stimulation measured after 4 hrs by RT-qPCR analysis; assay type: functional, cell-based; in short: as §2
Lung [9] = assay: Antiinflammatory activity in C57BL/6 mouse precision-cut lung slices assessed as increase of LPS/INFgamma-induced IL-10 gene expression at 1 to 100 nM treated 20 hrs before LPS/INFgamma stimulation measured after 4 hrs by RT-qPCR analysis relative to control; assay type: functional, tissue-based; in short: as §1
Lung [10] = assay: Antiinflammatory activity in C57BL/6 mouse precision-cut lung slices assessed as reduction of LPS/INFgamma-induced IL-1beta gene expression at 1 to 100 nM treated 20 hrs before LPS/INFgamma stimulation measured after 4 hrs by RT-qPCR analysis relative to control; assay type: functional, tissue-based; in short: as §1

Q: O=Cc1c[nH]c2cc(Cl)ccc12 was tested. Which inhibition [1] did it give?
A: Its inhibition is “inactive”.

Q: How did the inhibition [1] turn out when O=Cc1c[nH]c2ccccc12 was run?
A: Its inhibition is “inactive”.

Q: How did the inhibition [1] turn out when O=Cc1c(Cl)[nH]c2cc(Cl)ccc12 was run?
A: Its inhibition is “inactive”.

Q: CC(C)(C)OC(=O)c1cc2ccc(Cl)cc2[nH]1 was tested. Which inhibition [1] did it give?
A: Its inhibition is “inactive”.

Q: How did the inhibition [1] turn out when CC(C)(C)OC(=O)n1cc(C=O)c2ccccc21 was run?
A: The inhibition was “inactive”.

Q: With CCOC(=O)c1c(C=O)c2ccc(Cl)cc2n1C as the compound, how does the inhibition [1] read?
A: Its inhibition is “inactive”.

Q: O=Cc1c(C(=O)O)[nH]c2cc(Cl)ccc12 was tested. Which inhibition [1] did it give?
A: The inhibition was “inactive”.

Q: For CCOC(=O)c1[nH]c2cc(Cl)ccc2c1C(=O)C[C@@H](C)CCCC(C)C, which Activity (Lung [2]) is on record?
A: The Activity was “Active”.

Q: And the Activity (Lung [3])?
A: The Activity was “inactive”.

Q: And the Activity (RAW264.7 [4])?
A: Its Activity is “Non-toxic”.

Q: What about the Activity (Lung [5]) of the same compound?
A: Its Activity is “Non-toxic”.

Q: And the Activity (RAW264.7 [6])?
A: The Activity was “inactive”.

Q: What about the Activity (RAW264.7 [7]) of the same compound?
A: Its Activity is “inactive”.

Q: And the Activity (RAW264.7 [8])?
A: The Activity was “inactive”.

Q: What about the Activity (Lung [9]) of the same compound?
A: The Activity was “Active”.

Q: And the Activity (Lung [10])?
A: The Activity was “Active”.
